The values that follow come from ChEMBL document CHEMBL1139184, “Identification of a series of tetrahydroisoquinoline derivatives as potential therapeutic agents for breast cancer” (2007).

The subject of assay [1] is MCF7. As to the kind of experiment: Enhancement of growth of estrogen receptor positive MCF7 cells at 5 uM after 48 hrs by MTT assay relative to DMSO. The class given is functional, cell-based. Particulars: Homo sapiens. The method in brief:
(§1)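 Cells were seeded, left to attach for 24 h, then switched to phenol red-free DMEM with 5% charcoal-stripped FBS. After a further 24 h, compound was added at 5 µM in DMSO (final DMSO ≤0.1%) and incubated 48 h. Viability was read as absorbance at 570 nm by MTT-type kit and expressed relative to DMSO, mean of three determinations.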

Assay [2] has as its target T1, Estrogen receptor (Homo sapiens) (UniProt P03372).
T1 sequence (whole entry): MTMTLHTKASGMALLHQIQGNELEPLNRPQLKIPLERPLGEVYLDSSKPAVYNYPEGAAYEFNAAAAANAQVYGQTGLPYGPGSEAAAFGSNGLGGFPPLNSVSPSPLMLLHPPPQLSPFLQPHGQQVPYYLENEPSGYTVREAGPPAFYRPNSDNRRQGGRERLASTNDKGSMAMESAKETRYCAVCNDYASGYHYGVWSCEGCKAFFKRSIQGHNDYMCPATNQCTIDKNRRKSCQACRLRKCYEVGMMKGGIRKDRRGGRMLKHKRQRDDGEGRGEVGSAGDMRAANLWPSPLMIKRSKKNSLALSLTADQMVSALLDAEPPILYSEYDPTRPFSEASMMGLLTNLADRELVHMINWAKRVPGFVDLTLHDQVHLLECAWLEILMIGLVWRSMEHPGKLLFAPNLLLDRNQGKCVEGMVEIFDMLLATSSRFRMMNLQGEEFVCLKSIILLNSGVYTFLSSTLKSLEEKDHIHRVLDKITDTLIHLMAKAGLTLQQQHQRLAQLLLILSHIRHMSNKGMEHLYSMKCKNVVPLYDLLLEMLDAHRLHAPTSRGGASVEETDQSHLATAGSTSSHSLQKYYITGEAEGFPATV
As to the kind of experiment: Agonist activity at human recombinant ERalpha expressed in MCF7 cells assessed as ERE-driven transactivation at 2.5 uM by luciferase reporter assay relative to DMSO. The class given is functional, cell-based. The method in brief: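 MCF-7 cells in phenol red-free DMEM with 10% charcoal-stripped FBS, plated in triplicate, transfected 24 h later with pCMV-hERa, 3x-ERE-TATA-Luc and pCMV-b. Test compound (2.5 µM) or DMSO added after transfection; lysed after 24 h. Luciferase normalized to b-galactosidase; reported as ratio of compound RLA to DMSO RLA, mean of three determinations.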
On the technique in general: A reporter such as luciferase makes a cellular process visible.

The target of assay [3] is T1, Estrogen receptor (Homo sapiens). Kind of assay: Displacement of ES2 ligand from human recombinant ERalpha relative to tamoxifen. In outline: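 Fluorescence polarization competition assay. Recombinant hERa (7 nM) was preincubated with fluorescent estrogenic probe ES2 (1 nM) in screening buffer, then combined with serial DMSO dilutions of test molecule. After 1 h at room temperature, polarization was read (ex 495 nm, em 535 nm).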

Assay [4] deals with MCF7. Kind of assay: Cell viability of estrogen receptor positive MCF7 cells at 5 uM after 48 hrs by MTT assay relative to DMSO. It counts as functional, Homo sapiens. In outline:
as §1

Assay [5] relates to MDA-MB-231. As to the kind of experiment: Cell viability of estrogen receptor negative MDA-MB-231 cells at 5 uM after 48 hrs by MTT assay relative to DMSO. The class given is functional, Homo sapiens. In outline:
as §1
On the technique in general: Tetrazolium assays rely on reduction of a dye to a coloured formazan, in cell work by metabolically active cells.

The target of assay [6] is T2, Progesterone receptor (Homo sapiens) (UniProt P06401).
T2 sequence (whole entry): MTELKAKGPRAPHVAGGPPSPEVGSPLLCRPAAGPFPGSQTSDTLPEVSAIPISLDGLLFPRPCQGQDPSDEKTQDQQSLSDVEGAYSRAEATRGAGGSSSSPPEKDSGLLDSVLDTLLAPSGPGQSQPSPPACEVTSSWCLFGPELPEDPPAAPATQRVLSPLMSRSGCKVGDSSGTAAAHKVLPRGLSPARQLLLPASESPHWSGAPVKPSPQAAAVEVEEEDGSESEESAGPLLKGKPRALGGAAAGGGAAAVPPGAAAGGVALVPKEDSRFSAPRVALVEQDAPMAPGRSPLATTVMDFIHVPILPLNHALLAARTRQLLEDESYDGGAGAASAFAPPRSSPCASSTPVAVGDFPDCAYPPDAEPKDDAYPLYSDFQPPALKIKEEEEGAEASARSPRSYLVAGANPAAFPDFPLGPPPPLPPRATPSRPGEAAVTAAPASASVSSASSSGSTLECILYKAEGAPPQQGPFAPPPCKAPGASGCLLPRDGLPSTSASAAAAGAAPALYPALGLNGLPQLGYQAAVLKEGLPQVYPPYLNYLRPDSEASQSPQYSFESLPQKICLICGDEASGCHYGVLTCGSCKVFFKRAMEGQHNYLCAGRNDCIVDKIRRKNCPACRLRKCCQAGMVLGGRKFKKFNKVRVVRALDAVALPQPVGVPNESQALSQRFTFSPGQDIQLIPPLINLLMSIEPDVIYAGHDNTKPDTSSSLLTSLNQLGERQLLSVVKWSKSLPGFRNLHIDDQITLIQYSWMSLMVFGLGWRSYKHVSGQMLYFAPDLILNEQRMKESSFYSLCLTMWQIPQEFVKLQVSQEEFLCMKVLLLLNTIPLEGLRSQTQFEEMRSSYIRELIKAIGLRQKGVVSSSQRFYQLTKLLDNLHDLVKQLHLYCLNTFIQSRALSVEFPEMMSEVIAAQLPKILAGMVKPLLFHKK
Kind of assay: Antagonist activity at human PR in T47D cells assessed as MMTV-driven transactivation at 5 uM by luciferase reporter assay relative to progesterone. The class given is functional, cell-based. Details: scale not given: the % may be the effect or the level left. The method in brief: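 T47D cells in phenol red-free RPMI + 10% charcoal-stripped FBS, 3 × 10⁵ cells/well in triplicate. After 24 h, transfected with pCMV-hPR, pMMTV-Luc reporter and pCMV-β normaliser. Treated for 24 h in the presence of 1 nM progesterone. MMTV-driven luciferase measured on lysate and normalised to β-galactosidase luminescence.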

In assay [7] the target is T1, Estrogen receptor (Homo sapiens). Kind of assay: Agonist activity at human ERalpha in T47D cells assessed as enhancement of AP1-driven transactivation at 5 uM by luciferase reporter assay relative to DMSO. It counts as functional, cell-based. The method in brief:
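T47D cells grown in RPMI 1640 + 10% FBS, plated in triplicate at 3 × 10⁵ cells/well in phenol red-free RPMI + 10% charcoal-stripped FBS. After 24 h, transfected with pCMV-hERa, AP1-Luc reporter and pCMV-β (β-gal normalisation). Compound at 5 µM or DMSO for 24 h. Luciferase read and normalised to β-gal. Result expressed as RLA of compound/RLA of DMSO.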

Active and inactive are the calls of the source. No cut-off for these calls is given here.

Turning to `CCCCNC(=O)CCCCCCCCCCOC[C@@H]1Cc2ccccc2CN1C(=O)c1cccc(C)c1`, the result in assay [1] was inactive. Moreover, the outcome in assay [2] was Active. Further, the relative binding affinity (RBA) in assay [3] turned out to be 0.156.
On to `CC/C(=C(\c1ccccc1)c1ccc(OCCN(C)C)cc1)c1ccccc1` [TAMOXIFEN], for which, in assay [1], the result was inactive. Further, the values for the Activity in assay [4] and in assay [5] were 0.43 and 0.65, respectively.
Regarding `CCCCNC(=O)CCCCCCCCCCOC[C@@H]1Cc2ccccc2CN1C(=O)c1ccc(F)cc1`, in assay [1], the result was inactive. Further, in assay [3], the relative binding affinity (RBA) stood at 0.264.
On the same counts, the results for `CCCCNC(=O)CCCCCCCCCCOC[C@@H]1Cc2ccccc2CN1C(=O)c1cccc(OC)c1` are “inactive” and 0.192.
For `CCCCNC(=O)CCCCCCCCCCOC[C@@H]1Cc2ccccc2CN1C(=O)c1ccc(C)cc1`, the result in assay [1] was inactive. Also, the outcome in assay [2] was Active. In addition, in assay [3], the relative binding affinity (RBA) was 0.132.
On to `CCCCNC(=O)CCCCCCCCCCOC[C@@H]1Cc2ccccc2CN1C(=O)c1cccc(Cl)c1`, for which the Activity in assay [6] came to 54%. For the same compound, the outcome in assay [1] was inactive. The result in assay [7] was Active. In assay [3], the relative binding affinity (RBA) is 0.156.
Take `CCCCNC(=O)CCCCCCCCCCOC[C@@H]1Cc2ccccc2CN1C(=O)c1ccc(O)cc1`: in assay [1], the outcome was inactive. Further, the relative binding affinity (RBA) in assay [3] stood at 1.79.
In the case of `CCCCNC(=O)CCCCCCCCCCOC[C@@H]1Cc2ccccc2CN1C(=O)c1ccc(OC)cc1`, the outcome in assay [1] was inactive. For the same compound, the relative binding affinity (RBA) in assay [3] worked out at 0.14.
In the case of `CCCCNC(=O)CCCCCCCCCCOC[C@@H]1Cc2ccccc2CN1C(=O)Cc1cccc(F)c1`, the result in assay [1] was inactive. Further, the outcome in assay [2] was Active. The relative binding affinity (RBA) in assay [3] was found to be 0.267.
For the compound `CCCCNC(=O)CCCCCCCCCCOC[C@@H]1Cc2ccccc2CN1C(=O)c1cccc(F)c1`, the outcome in assay [1] was inactive. Moreover, in assay [3], the relative binding affinity (RBA) amounted to 0.287.
On the same counts, the results for `CCCCNC(=O)CCCCCCCCCCOC[C@@H]1Cc2ccccc2CN1C(=O)c1ccccc1F` are “inactive” and 0.225.
For `C[C@]12CC[C@@H]3c4ccc(O)cc4C[C@@H](CCCCCCCCC[S+]([O-])CCCC(F)(F)C(F)(F)F)[C@H]3[C@@H]1CC[C@@H]2O` (stereo not given in full), in assay [6], the Activity turned out to be 48%.
For the compound `CCCCCCCCNC(=O)CCCCCCCCCCOC[C@@H]1Cc2ccccc2CN1C(=O)c1cccc(F)c1`, in assay [1], the outcome was inactive. Also, in assay [3], the relative binding affinity (RBA) is 0.177.
Take `CCCCNC(=O)CCCCCCCCCCOC[C@@H]1Cc2ccccc2CN1C(=O)c1cccc(O)c1`: the result in assay [1] and in assay [5] (Homo sapiens) was inactive. In assay [4], the Activity came to 0.48. The relative binding affinity (RBA) in assay [3] is 5.
